Measurements published in PMC7495496 (DNA repair, 2019).
Substitutions are numbered along the chain they refer to. Entries after “also recorded” stand apart in the source; their conditions may differ. Like-named read-outs stand apart in the source and are kept apart here. Square brackets hold non-standard residues; d marks the D form. Ends that are not written are not given here. Phe(4-F) = N[C@@H](Cc1ccc(F)cc1)C(=O)O

Legend:
[1] = molecular target: fluorescein-labeled human APLF KBM peptide (human); test: fluorescence polarisation
[2] = molecular target: fluorescein-labeled human APLF KBM peptide (human); test: fluorescence polarisation; remark: listed apart in the source
xlKu80 vWA(S229A) [3] = molecular target: T1, xlKu80 vWA(S229A) (Xenopus laevis, UniProt Q6DDS9, C190S/DEL171-188/S229A); test: 19F NMR binding study, xlKu80 vWA; settings: for binding affinity change resulting from S229A mutation: xlKu80 vWA(S229A) compared with unmodified xlKu80 vWA
T1 sequence (Q6DDS9 with tags, fused parts or gaps DEL171-188/C190S/S229A limits assumed): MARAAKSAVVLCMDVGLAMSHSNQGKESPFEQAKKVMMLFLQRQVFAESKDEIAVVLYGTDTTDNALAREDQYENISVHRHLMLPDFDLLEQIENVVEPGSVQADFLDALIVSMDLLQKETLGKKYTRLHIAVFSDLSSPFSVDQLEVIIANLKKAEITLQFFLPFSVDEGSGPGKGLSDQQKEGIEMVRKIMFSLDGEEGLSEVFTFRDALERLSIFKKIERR
How it was run: (§1)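 Protein (0.2 mM; wild-type-derived or S229A vWA construct, His-tagged, expressed by autoinduction in E. coli BL21(DE3), Ni-NTA and gel filtration purified) titrated with XLF KBMX peptide carrying 4-fluoro-L-Phe at the penultimate position. Peptide stock held protease inhibitor cocktail. ¹⁹F spectra at 564.279 MHz, 25 °C. Internal standard 0.2 mM 4-fluorobenzamide (−34.9 ppm vs external TFA).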

xlKu80 vWA = molecular target: T2, xlKu80 vWA (Xenopus laevis, UniProt Q6DDS9, C190S/DEL171-188); test: 19F NMR binding study, xlKu80 vWA; settings: 0.2 mM xlKu80 vWA; peptide 0.2, 0.4 and 1.0 mM; 25 °C; 150 mM NaCl, 25 mM HEPES
T2 sequence (Q6DDS9 with tags, fused parts or gaps DEL171-188/C190S limits assumed): T1 sequence (Q6DDS9 with tags, fused parts or gaps DEL171-188/C190S/S229A limits assumed) with A211S
How it was run: as §1

xlKu80 vWA(S229A) [4] = molecular target: T1, xlKu80 vWA(S229A); test: X-ray crystallography of xlKu80 vWA; format: binding; settings: crystal of xlKu80 vWA(S229A)-KBMX^XLF, PDB: 6TYX, 1.90 Å

Substance: human Ku80 von Willebrand domain (hsKu80 vWA), 1–240 aa, F47Q/F88Q/L234Q/F237Y (from UniProt P13010 1-240) (domain or fragment)
- Kd [1]: 162 nM
- Kd [2]: 0.162 nM

Substance: KBMX^XLF peptide: KBMX peptide from XLF (KPKKKAKGL[Phe(4-F)]M; not fully specified; printed as KPKKKAKGLF*M)
- binding affinity change resulting from S229A mutation (xlKu80 vWA(S229A) [3]; 19F NMR): increases dramatically; also recorded: dramatically increased affinity
- binding affinity change resulting from S229A mutation (xlKu80 vWA(S229A) [3]; 19F NMR, listed as KBMX^XLF motif peptide): capable of binding
- 19F NMR binding to xlKu80 vWA (xlKu80 vWA): negligible
- binding confirmed by X-ray crystallography (xlKu80 vWA(S229A) [4]): further confirmed by X-ray crystallography

Substance: isolated Xenopus laevis Ku80 von Willebrand A-like domain (xlKu80 vWA) (domain or fragment)
- Kd [1]: 131 nM
- Kd [2]: 0.131 nM

Substance: KPKKKAKGLF*M [fluorinated XLF KBMX peptide]
- 19F NMR linewidth in the presence of vWA(S229A) (xlKu80 vWA(S229A) [3]; 0.2 mM xlKu80 vWA(S229A), 1:1 ratio, 25 °C, 150 mM NaCl, 25 mM HEPES, 1 mM TCEP, 1 mM EDTA, 10 % D2O): 109 Hz
- exchange between 19F resonances of bound and free peptide (xlKu80 vWA(S229A) [3]; 19F NMR, 0.2 mM xlKu80 vWA(S229A) plus 0.2, 0.3, 0.4 mM peptide, 25 °C): slow exchange
